Results gathered from unrelated publications.
Target: Cyclin-dependent kinase-like 2 (CDKL2, Homo sapiens, UniProt Q92772)
One construct used (Q92772 1-493): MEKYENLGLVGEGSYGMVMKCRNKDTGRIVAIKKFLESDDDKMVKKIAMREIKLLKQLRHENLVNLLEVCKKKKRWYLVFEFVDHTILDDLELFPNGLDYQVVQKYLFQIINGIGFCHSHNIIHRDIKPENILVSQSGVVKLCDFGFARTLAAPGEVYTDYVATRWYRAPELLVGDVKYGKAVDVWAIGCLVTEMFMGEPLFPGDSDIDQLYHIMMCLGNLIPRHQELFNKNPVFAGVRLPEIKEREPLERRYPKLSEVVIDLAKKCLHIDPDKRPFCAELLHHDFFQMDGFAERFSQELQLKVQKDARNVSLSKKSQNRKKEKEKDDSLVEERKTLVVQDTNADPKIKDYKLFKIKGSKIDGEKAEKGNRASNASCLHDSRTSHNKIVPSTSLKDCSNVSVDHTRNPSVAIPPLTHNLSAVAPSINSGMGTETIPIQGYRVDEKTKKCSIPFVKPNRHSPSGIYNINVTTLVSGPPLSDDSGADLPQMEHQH

| SMILES | read-out | method | tested at | remaining binding [%] |
| --- | --- | --- | --- | --- |
| O=C1CCc2cc(Nc3cc(OC4CCOCC4)c([N+](=O)[O-])cc3Cl)ccc2N1 | cell-free assay | competition with immobilised ligand | 1 µM | 92 |
| N[C@@H]1CCN(c2nccc(-c3cnn4ncccc34)n2)C1 | binding | – | 1 µM | 100 |
| COc1cnc(Nc2cccc(S(N)(=O)=O)c2)nc1N1CCN(c2ccccc2)C(=O)C1 | binding | competition with immobilised ligand | 1 µM | 98 |
| CCN1CCN(Cc2ccc(C(=O)Nc3ccc(C)c(Oc4ccc5c(c4)CC(=O)N5)c3)cc2C(F)(F)F)CC1 | binding | competition with immobilised ligand | 1 µM | 75 |
| CN(C)c1ncc(F)c(-c2cnn3ncccc23)n1 | binding | – | 1 µM | 89 |
| COc1cnc(Nc2cccc(S(N)(=O)=O)c2)nc1N1CCN(c2ccccc2)CC1 | binding | competition with immobilised ligand | 1 µM | 100 |
| O=C(NCCCN1CCOCC1)c1ccc(Nc2nccc(-c3cc4ccccc4s3)n2)cc1 | binding | competition with immobilised ligand | 1 µM | 7.3 |
| CN(c1ccnc(CNc2nc(Nc3ccc4c(c3)CC(=O)N4)ncc2C(F)(F)F)n1)S(C)(=O)=O | cell-free assay | competition with immobilised ligand | 1 µM | 84 |
| C[C@@H](c1ccc(-n2cnc3c(N)ncnc32)cc1)N1CCc2nn(C)c(Cc3ccccc3)c2C1=O | binding | competition with immobilised ligand | 0.1 µM | 67 |
| Cc1nc(Cc2cccc(C(F)(F)F)c2)sc1-c1ccc(C(N)=O)nc1 | binding | competition with immobilised ligand | 1 µM | 92 |
| c1cnn2ncc(-c3ccnc(N4CCC45COC5)n3)c2c1 | binding | – | 1 µM | 91 |
| c1cncc(-c2cccc(Nc3nccc(NC4CCCCC4)n3)c2)c1 | binding | competition with immobilised ligand | 10 µM | 64 |
| CS(=O)(=O)N1CCCC(NC(=O)[C@H](CCC2CCCCC2)NC(=O)c2ccc(CNC(=O)c3cnc4ccccn34)cc2)C1 (stereo partly shown) | cell-free assay | competition with immobilised ligand | 0.1 µM | 85 |
| C[C@H]1CCN(c2nccc(-c3cnn4ncccc34)n2)C1 | binding | – | 1 µM | 100 |
| CO[C@@H](C)c1c(Nc2ccc([C@@H](N(C)C(=O)C3CCS(=O)(=O)CC3)C(F)(F)F)cc2)cnc2cc(Cl)nn12 | cell-free assay | competition with immobilised ligand | 1 µM | 88 |
| CN(C)c1nccc(-c2cnn3ncccc23)n1 | binding | – | 1 µM | 100 |
| O=C(c1ccc(Nc2ncc(Cl)c(-c3cc4ccccc4s3)n2)cc1)N1CCC(N2CCCC2)CC1 | binding | competition with immobilised ligand | 1 µM | 2.4 |
| O=C(NCC1CCOCC1)c1n[nH]cc1NC(=O)c1c(F)cccc1F | binding | competition with immobilised ligand | 1 µM | 93 |
| COc1ccnn2ncc(-c3ccnc(N(C)C)n3)c12 | binding | – | 1 µM | 91 |
| C[C@H](c1ccnc(Nc2nc3ccc(-c4cc(N(C)C)ncn4)cc3[nH]2)c1)N1CCN(C(=O)CC(F)(F)F)CC1 | binding | competition with immobilised ligand | 0.1 µM | 100 |
| CN(C)c1nccc(-c2cnc3ncccn23)n1 | binding | – | 1 µM | 100 |
| Cc1cnc(Nc2ccc(C(=O)N3CCC(N4CCCC4)CC3)cc2)nc1-c1cc2ccccc2s1 | binding | competition with immobilised ligand | 1 µM | 12 |
